Experimental data as given in the RNAGym collection of RNA variant scans (doi:10.1126/science.aae0568).
Fewer inactive variants are shown than the library holds.

B1: tRNA (parent)
chain: GUUCCGUUGGCGUAAUGGUAACGCGUCUCCCUCCUAAGGAGAAGACUGCGGGUUCGAGUCCCGUACGGAACG

Variants of: B1
Test: yeast fitness relative to wild type (ratio to wild type); higher = fitter; tRNA-Arg(CCU), competitive growth, 37 C, YPD
Method in brief: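 A pool of Saccharomyces cerevisiae strains, each with a tRNA-Arg(CCU) gene variant at the native genomic locus, was competed in YPD at 37°C for 24 hours across six parallel replicates. The variants had been chemically synthesised at a 3% per-site mutation rate over 69 sites, and gene amplicons before and after competition were read by 100-nucleotide paired-end sequencing. Darwinian fitness relative to wild type rested on changes in genotype frequencies. Genotypes required ≥ 100 starting reads, and estimates < 0.5 were set to 0.5.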

Variant | yeast fitness
A21U G52C | ≤ 0.5
C22A C29G G44A U64G | ≤ 0.5
A21U A43G C62A | ≤ 0.5
A21U A69C | 0.827
A21U G56A | 0.646
A21U C22A C29G C55A U59C | 0.647
C22A A43C | 0.694
C22A A43G | 0.809
A21U C31A C34A G39C C61A | ≤ 0.5
C22A C30U A69C | ≤ 0.5
A21U C27U C34A | 0.774
A21U C30G U32C | ≤ 0.5
C22A C24G A36G G39C C55U | ≤ 0.5
A21U C30U C46U A69U | ≤ 0.5
A21U C33G A42G G44A C61U C66U | ≤ 0.5
A21U U53C A57C | 0.619
A21U U26A A37C C62G | ≤ 0.5
A21U A70C | 0.701
C22A A69C A70G | 0.638
C22G C27G C29G C34A G44C G56A A57G | 0.529
A21U U26G G44A | 0.511

Variant | yeast fitness
C22A C30A | 0.686
A21U C33G A42G G44A U64C | 0.558
A21U C62G | 0.586
C22A C24A U26C C66U | ≤ 0.5
C22G A36C G48A C61A C66U | ≤ 0.5
A21U G52A A65U | ≤ 0.5
C22A G23C A36C C60G A65C | ≤ 0.5
C22A G48A | 0.826
C22A U32C | 0.869
C22A G50C A70G | ≤ 0.5
C22G C27G C31G G48A C61G A69U | ≤ 0.5
C22A C29G C33U A70C | ≤ 0.5
A21U G23C C49U | ≤ 0.5
A21U A42G C55U A70C | 0.603
C22G A37U A43U A65C | ≤ 0.5
A21U C24U A57U A65C A69C | ≤ 0.5
C22G C24U C29U A42U | ≤ 0.5
A21U C30A A70G | 0.756
C22A A37C A65G | 0.691
A21U A40C A42U C49U G50C C66U | 0.578
C22G A42U G63C | ≤ 0.5

Variant | yeast fitness
A21U U32G G51C C61U | 0.541
A21U C33U G50A | 0.621
C22G C27G C29G C34A A36G A43U A65U | ≤ 0.5
A21U G25A G56U | ≤ 0.5
A21U U26C A45G | ≤ 0.5
C22A G23A C33U C34G C60G G67A | ≤ 0.5
A21U A42U | 0.792
A21U A42G | 0.583
C22A C27G G41A | 0.614
C22G A42C C66G G67U | ≤ 0.5
A21U U28C C29G C49G A70U | ≤ 0.5
C22A C27G A43U C60A | 0.557
A21U C30A U32A U35G G67A | ≤ 0.5
C22G C27U A70U | 0.678
C22A G25A A65U | 0.684
C22G C27G C31G C60U | ≤ 0.5
C22A C33U | 0.604
A21U A42U A57G | 0.548
C22G A36G A42G | 0.605
C22G A45U A65C | 0.534
C22A C62A | 0.785

Variant | yeast fitness
C22A G23C C49G C60U | ≤ 0.5
C22A G48A C49U G50A G51C U64A A70C | 0.563
A21U C22U U32A G52C | ≤ 0.5
C22G C27U A43G | 0.623
A21U G41A A57C | ≤ 0.5
C22G A45U G48C | 0.511
A21U G38C G44C C62A | ≤ 0.5
A21U C22U U26C | ≤ 0.5
C22G A36C U54C C55U C60A C62G A69U | ≤ 0.5
C22G A36G A37G C60G A69G | ≤ 0.5
A21U U47G U59A | ≤ 0.5
A21U C46U C55A G56C | ≤ 0.5
C22A G25A | 0.992
A21U A43C C62U A65U | ≤ 0.5
A21U G25A | 0.757
C22G A36G C55G | ≤ 0.5
A21U A57U | 0.61
C22A U32A C33U G39A A43C A69C | ≤ 0.5
C22A C61G | 0.594
C22G A43C | 0.708
C22G A43G | 0.702
